Laboratory results as given in ChEMBL document CHEMBL1275590, “Novel arylimidamides for treatment of visceral leishmaniasis” (Antimicrob Agents Chemother, 2010).

Tests used:
Mus musculus [1] = assay: Toxicity in BALB/c mouse assessed as occurrence of edema at 150 mg/kg/day, po; type: organism-based; design: route oral; conditions: in vivo
How it was run: (§1)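 Female BALB/c mice (n = 5 per dose), dosed once daily for 5 consecutive days p.o. (20 ml/kg) or i.v. (10 ml/kg) with compound in sterile water, prepared fresh daily under yellow light. Vehicle controls n = 5 per route. Clinical observations, body weights, serum chemistry and hematology on day 6 before necropsy; histopathology of formalin-fixed tissues. Chemistry analysed by one-way ANOVA with Dunnett's posttest.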

[2] = Half life in Swiss Webster mouse at 1 mg/kg, iv by HPLC-MS/MS analysis; type: ADME, organism-based; design: dose 1 mg/kg, route intravenous; conditions: in vivo
How it was run: (§2)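 Male Swiss Webster mice, n = 3 per time point. For i.v., the compound was dissolved in sterile water, diluted 1:1 with 2× saline, and given as a tail-vein bolus over ~10–20 s. For p.o., it was given by gavage in sterile water. Dose volume was 5 ml/kg. Parameters came from noncompartmental analysis.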

Mus musculus [3] = assay: Toxicity in BALB/c mouse assessed as ataxia at 100 mg/kg/day, ip after second dose; type: organism-based; design: route intraperitoneal; conditions: in vivo
Mus musculus [4] = assay: AUC (0 to infinity) in Swiss Webster mouse at 66 mg/kg, po by HPLC-MS/MS analysis; type: ADME, organism-based, Plasma; design: time infinity, dose 66 mg/kg, route oral; conditions: in vivo
How it was run: as §2, with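 “ml/kg. Terminal plasma was taken from 5 min to 72 h and measured by HPLC-MS/MS (calibration 2.5–10,000 nM).” for “ml/kg.”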

[5] = Tmax in Swiss Webster mouse at 131 mg/kg, po by HPLC-MS/MS analysis; type: ADME, organism-based; design: dose 131 mg/kg, route oral; conditions: in vivo
How it was run: (§3)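 Male Swiss Webster mice (n = 3 per time point), single dose by oral gavage (sterile water solution) or tail-vein bolus i.v. (water diluted 1:1 with 2× saline, over ~10–20 s); dose volume 5 ml/kg. Terminal blood sampled from 5 min to 72 h postdose; plasma quantified by HPLC-MS/MS (positive-ion SRM). Noncompartmental analysis gave Cmax, Tmax, AUC0-∞, CL, Vss; bioavailability from p.o. versus i.v. exposure.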

Mus musculus [6] = assay: Toxicity in BALB/c mouse assessed as occurrence of tremor at 10 mg/kg/day, iv administered for five days measured on day 2; type: organism-based; design: route intravenous; conditions: in vivo; how it was run: as §1
Mus musculus [7] = assay: Toxicity in BALB/c mouse assessed as occurrence of ruffled fur at 150 mg/kg/day, po administered for five days measured on day 4; type: organism-based; design: route oral; conditions: in vivo; how it was run: as §1
Mus musculus [8] = assay: Hepatotoxicity in BALB/c mouse assessed as ALT level in serum at 10 mg/kg/day, iv administered for five days (Rvb= 34 U/L); type: toxicity, organism-based; design: route intravenous; conditions: in vivo
Mus musculus [9] = assay: Renal toxicity in BALB/c mouse assessed as blood urea nitrogen level in serum at 100 mg/kg/day, po administered for five days (Rvb= 29 mg/dl); type: organism-based; design: route oral; conditions: in vivo; how it was run: as §1
Mus musculus [10] = assay: Hepatotoxicity in BALB/c mouse assessed as alkaline phosphatase level in serum at 100 mg/kg/day, po administered for five days (Rvb= 129 U/L); type: toxicity, organism-based; design: route oral; conditions: in vivo
[11] = Induction of mutagenicity in Salmonella serovar Typhimurium TA 98 assessed as number of revertant colonies at 50 ug by Ames assay; type: toxicity, Salmonella enterica subsp. enterica serovar Typhimurium
How it was run: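 Plate incorporation test, S. Typhimurium TA98 (and TA100), with or without Aroclor 1254-induced rat liver S9 (10% vol/vol). Compound dissolved in sterile water, serially diluted to 1–1,000 or 1–500 μg/plate. Positive controls: 2-nitrofluorene and sodium azide without S9, 2-aminoanthracene with S9; water and DMSO vehicle controls. Revertant colonies and background lawn scored; mutagen if mean revertants ≥2-fold solvent control. Single experiment.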

[12] = Induction of mutagenicity in Salmonella serovar Typhimurium TA 100 assessed as number of revertant colonies at 1 ug by Ames assay; type: toxicity, Salmonella enterica subsp. enterica serovar Typhimurium; conditions: in vivo
How it was run: (§4)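 Ames plate incorporation with S. Typhimurium TA98 and TA100, with or without Aroclor 1254-induced rat liver S9 (10% vol/vol). Compound was dissolved in sterile water and serially diluted to 1–500 μg/plate. Positive controls were 2-nitrofluorene and sodium azide without S9, and 2-aminoanthracene with S9; sterile water and DMSO served as vehicles. Revertant colonies and background lawn were scored. A mutagen was defined as a mean revertant count at least 2-fold over solvent control. Single experiment.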

[13] = Induction of mutagenicity in Salmonella serovar Typhimurium TA 100 assessed as number of revertant colonies at 50 ug by Ames assay; type: toxicity, Salmonella enterica subsp. enterica serovar Typhimurium; conditions: in vivo; how it was run: as §4
[14] = Half life in Swiss Webster mouse at 70 mg/kg, po by HPLC-MS/MS analysis; type: ADME, organism-based; design: dose 70 mg/kg, route oral; conditions: in vivo
How it was run: as §2, with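 “ml/kg. Terminal plasma was taken from 5 min to 72 h and measured by HPLC-MS/MS (calibration 2.5–10,000 nM).” for “ml/kg.”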

Mus musculus [15] = assay: Toxicity in BALB/c mouse assessed as hypoactivity at 50 mg/kg/day, ip administered for five days; type: organism-based; design: route intraperitoneal; conditions: in vivo
Leishmania donovani = assay: Antileishmanial activity against Leishmania donovani WR378 infected in golden Syrian hamster assessed as reduction in spleen parasitemia at 50 mg/kg/day, po administered for five days; type: functional; conditions: 120 h
How it was run: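 11-day golden hamster VL model adapted from an 8-day method, using L. donovani WR378 metacyclic promastigotes. Dosing was oral, once daily for 5 days. Animals were euthanized on day 11 post-infection. Liver, spleen and femoral bone marrow (flushed with Schneider's medium) were harvested.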

[16] = AUC (0 to infinity) in Swiss Webster mouse at 5 mg/kg, iv by HPLC-MS/MS analysis; type: ADME, organism-based; design: time infinity, dose 5 mg/kg, route intravenous; conditions: plasma
How it was run: as §2, with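 “ml/kg. Terminal plasma was taken from 5 min to 72 h and measured by HPLC-MS/MS (calibration 2.5–10,000 nM).” for “ml/kg.”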

[17] = Oral bioavailability in Swiss Webster mouse at 70 mg/kg by HPLC-MS/MS analysis; type: ADME, organism-based; conditions: in vivo; how it was run: as §3
Mus musculus [18] = assay: Toxicity in BALB/c mouse assessed as occurrence of tremor at 50 mg/kg, iv; type: organism-based; design: dose 50 mg/kg, route intravenous; conditions: in vivo
How it was run: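 Single-dose escalation: female BALB/c mice (n = 1 per dose level) given one i.v. dose in sterile water (10 ml/kg), 5–50 mg/kg, observed for 2 days.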

Mus musculus [19] = assay: Hepatotoxicity in BALB/c mouse assessed as AST level in serum at 30 mg/kg/day, iv administered for five days (Rvb= 65 U/L); type: toxicity, organism-based; design: route intravenous; conditions: in vivo
Mus musculus [20] = assay: Hepatotoxicity in BALB/c mouse assessed as ALT level in serum at 30 mg/kg/day, iv administered for five days (Rvb= 34 U/L); type: toxicity, organism-based; design: route intravenous; conditions: in vivo
Mus musculus [21] = assay: Hepatotoxicity in BALB/c mouse assessed as AST level in serum at 100 mg/kg/day, po administered for five days (Rvb= 70 U/L); type: toxicity, organism-based; design: route oral; conditions: in vivo
Mus musculus [22] = assay: Renal toxicity in BALB/c mouse assessed as blood urea nitrogen level in serum at 150 mg/kg/day, po administered for five days (Rvb= 29 mg/dl); type: organism-based; design: route oral; conditions: in vivo; how it was run: as §1
[23] = Induction of mutagenicity in Salmonella serovar Typhimurium TA 98 assessed as number of revertant colonies at 100 ug by Ames assay in presence of Aroclor 1254-induced rat liver S9 metabolic activation system; type: toxicity, subcellular, Salmonella enterica subsp. enterica serovar Typhimurium; how it was run: as §4
[24] = Drug level in Swiss Webster mouse liver at 5 mg/kg, iv after 2 hrs by HPLC/UV analysis; conditions: read-out: Drug uptake
[25] = Drug level in Swiss Webster mouse liver at 70 mg/kg, po after 2 hrs by HPLC/UV analysis; conditions: read-out: Drug uptake
[26] = Drug level in Swiss Webster mouse kidney at 70 mg/kg, po after 2 hrs by HPLC/UV analysis; conditions: read-out: Drug uptake

Which Activity (Mus musculus [1]) does the source give for `CCOc1cc(NC(=N)c2ccccn2)ccc1-c1ccc(-c2ccc(NC(=N)c3ccccn3)cc2OCC)o1` here?
The Activity was “Toxic”.

And the half-life [2]?
Its half-life is 17 h.

And the Activity (Mus musculus [3])?
Its Activity is “Toxic”.

What about the AUC (Mus musculus [4]) of the same molecule?
The AUC was 5.6 µM·h.

And the Tmax [5]?
The Tmax was 2 h.

What about the Activity (Mus musculus [6]) of the same molecule?
Its Activity is “Toxic”.

And the Activity (Mus musculus [7])?
The Activity was “Toxic”.

What about the Activity (Mus musculus [8]) of the same molecule?
Its Activity is 40 U/L.

And the Activity (Mus musculus [9])?
The Activity was 52 mg/dL.

What about the Activity (Mus musculus [10]) of the same molecule?
The Activity was 120 U/L.

Which results are given for `CC(C)Oc1cc(NC(=N)c2ccccn2)ccc1-c1ccc(-c2ccc(NC(=N)c3ccccn3)cc2OC(C)C)o1`?
Activity [11]: 28; Activity [12]: 152; Activity [13]: 79; half-life [14]: 48 h; Activity (Mus musculus [15]): Toxic; inhibition in vivo at 50 mg/kg/day (Leishmania donovani): 74%; AUC(0-inf) [16]: 9.53 µM·h; bioavailability [17]: 10.4%; Activity (Mus musculus [18]): Toxic; Activity (Mus musculus [19]): 73 U/L; Activity (Mus musculus [20]): 35 U/L; Activity (Mus musculus [21]): 68 U/L; Activity (Mus musculus [22]): 29 U/L; Activity [23]: 38; concentration at 2 h [24]: 18.7 µM; concentration at 2 h [25]: 45.8 µM; concentration at 2 h [26]: 30.3 µM
